# TRPC6 inh: mouse TRPC6 channel inhibitors, primary screen, cell-based, HEK293, membrane potential dye; ACh-evoked depolarization; stronger effect = lower value; B-score at 10 µM; hit rate 1.1% among 310,000; AID 2553, 2010;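 active = B-score under library mean minus 3 SD, initial fluorescence not abnormally high, positive integrated signal ratio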;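 note: B-score derived from integrated fluorescence ratio over the kinetic read; more negative B-score means stronger inhibition of depolarization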
# Target sequence (Q61143 whole entry, looked up): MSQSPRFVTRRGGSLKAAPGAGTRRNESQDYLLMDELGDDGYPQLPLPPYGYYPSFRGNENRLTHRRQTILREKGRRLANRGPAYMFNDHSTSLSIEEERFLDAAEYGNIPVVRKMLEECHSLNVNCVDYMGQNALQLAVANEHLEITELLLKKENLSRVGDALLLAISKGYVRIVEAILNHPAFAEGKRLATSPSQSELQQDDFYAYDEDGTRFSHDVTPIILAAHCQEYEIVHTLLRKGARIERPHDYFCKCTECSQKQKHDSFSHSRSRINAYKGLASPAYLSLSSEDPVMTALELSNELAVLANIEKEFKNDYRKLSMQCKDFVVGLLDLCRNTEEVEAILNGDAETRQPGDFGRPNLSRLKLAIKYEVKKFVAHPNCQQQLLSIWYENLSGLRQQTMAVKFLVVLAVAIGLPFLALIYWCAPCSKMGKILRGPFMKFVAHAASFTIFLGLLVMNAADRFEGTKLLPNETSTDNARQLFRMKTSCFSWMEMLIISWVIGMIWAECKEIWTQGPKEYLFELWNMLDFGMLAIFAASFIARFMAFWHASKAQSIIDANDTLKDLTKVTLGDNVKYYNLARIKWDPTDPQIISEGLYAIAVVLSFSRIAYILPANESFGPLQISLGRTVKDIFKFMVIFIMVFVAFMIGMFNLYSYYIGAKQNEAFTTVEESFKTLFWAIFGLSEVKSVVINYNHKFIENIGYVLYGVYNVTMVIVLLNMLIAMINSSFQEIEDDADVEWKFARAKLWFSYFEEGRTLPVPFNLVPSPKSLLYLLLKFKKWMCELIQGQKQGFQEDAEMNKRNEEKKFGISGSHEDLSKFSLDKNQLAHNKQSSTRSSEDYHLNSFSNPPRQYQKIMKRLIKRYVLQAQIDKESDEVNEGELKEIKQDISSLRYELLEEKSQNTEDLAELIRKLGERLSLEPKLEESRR
# TRPC4 potent: positive allosteric modulators of TRPC4, primary screen, cell-based, mouse TRPC4beta, HEK293 mu-opioid, Fluo-4 calcium; AID 2227, 2009; B-score at 10 µM; DAMGO EC20, Fluo-4 Ca2+ flux; stronger effect = higher value; hit rate 0.42% among 310,000; Short transient receptor potential channel 4 (Mus musculus), Q9QUQ5;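 active = B-score of calcium response area above 5 SD of library B-scores, with initial fluorescence ratio within 5 SD of library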;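 note: B-score of integrated fluorescence ratio over time as area under calcium response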
# TRPC4 inh: inhibitors of mouse TRPC4 channel, primary screen, Fluo4 calcium, HEK293 TRPC4beta/mu-opioid cells. DAMGO-evoked Fluo4 calcium flux; stronger effect = lower value. B-score at 10 µM. hit rate 0.39% among 300,000. AID 2247, 2010;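 active = B-score over 3 SD under the library average, no early fluorescence shift, positive overall ratio signal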
#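 Assay system – HEK293 line stably carrying TRPC4beta and mu-opioid receptor · Doses – single dose · Detection – Fluo4 calcium-dye fluorescence, kinetic read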
# TRPC6 activator: mouse TRPC6 channel activators, primary screen, cell-based, HEK293, membrane potential dye. Short transient receptor potential channel 6 (Mus musculus), Q61143. HEK293-TRPC6 membrane potential dye fluorescence; stronger effect = higher value. B-score at 10 µM. hit rate 0.13% among 310,000. AID 2550, 2010;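 active = B-score of the integrated fluorescence ratio above library mean plus 3 SD, and starting fluorescence ratio within library mean plus 5 SD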;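 note: higher score means more depolarization so channel activation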
# TRPC4 agonist: activators of mouse TRPC4 channel, primary screen, Fluo4 calcium, HEK293 TRPC4beta/mu-opioid cells. hit rate 0.49% among 310,000. Fluo4 calcium fluorescence; stronger effect = higher value. AID 2237, 2010. B-score at 10 µM;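 active = B-score above 5 SD of library B-scores, and initial fluorescence ratio not above library mean plus 5 SD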;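 note: positive B-score marks a calcium rise read as TRPC4 activation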
#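 Material: HEK293 stable line with TRPC4beta plus mu-opioid receptor; technique: Fluo4 calcium-sensitive dye fluorescence, kinetic, 1 Hz baseline; timing: Fluo4 dye loading 45 min at room temperature, 110 s recording; controls: assay buffer as low control, maximal DAMGO as high control; read-out: integrated baseline-normalised fluorescence ratio, converted to per-well B score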
# Active calls of the source: *; i = inactive. An excerpt weighted towards active compounds, which were near 2.3% of everything screened.
SMILES,TRPC6 inh,TRPC4 potent,TRPC4 inh,TRPC6 activator,TRPC4 agonist
OC(CNCCc1ccccc1)COc1ccc(OCC(O)CNCCc2ccccc2)cc1 (stereo not given),i,22*,i,i,i
CC(=O)c1c(C)[nH]c(C(=O)CN2C(=O)NC(C)(c3ccc(C)cc3)C2=O)c1C (stereo not given),i,i,i,i,44*
Cc1ccccc1-c1nc(CN2CCC(C(=O)NCc3cccs3)CC2)c(C)o1,i,i,-6*,i,i
Cc1cc(Br)ccc1OCCCCNCCO,i,10*,i,i,i
OCCC1CN(Cc2cccn2-c2cccnc2)CCN1CCc1ccccc1 (stereo not given),i,i,-5*,i,i
Cc1ccc(S(=O)(=O)NC(=O)Nc2ccc(C)cn2)cc1,i,i,i,i,i
CSc1nc(NCC(C)C)c2c3c(sc2n1)CN(C)CC3,i,i,i,i,i
O=C(O)CC(c1cccc2ccccc12)N1Cc2ccccc2C1=O (stereo not given),i,34*,i,i,i
NC(=O)c1nsc(C(=O)N(Cc2ccccc2Cl)C(C(=O)NCC2CCCO2)c2ccc(O)cc2)c1N (stereo not given),i,i,-8*,i,i
CCC1=NN2C(=N)/C(=C\c3ccc(OCc4cc(=O)n5nc(CC)sc5n4)c(OC)c3)C(=O)N=C2S1,i,i,i,i,i
O=C(N/N=C/c1cc([N+](=O)[O-])cc(Br)c1O)C12CC3CCC(CC(C3)C1)C2,i,i,i,i,136*
CC(=O)c1cccc(N(C(=O)CNC(=O)c2ccco2)C(C(=O)NCC2CCCO2)c2ccccc2)c1 (stereo not given),i,11*,i,i,i
CCCCOc1ccc(Nc2cc(Cl)ccc2C(=O)O)cn1,i,i,-7*,i,i
O=c1c2cc(Br)ccc2nc(-c2ccc([N+](=O)[O-])cc2)n1O,i,i,i,i,81*
Cc1sc(NC(=O)c2ccco2)c(C(c2ccc(F)cc2)N2CCN(C)CC2)c1C (stereo not given),i,34*,i,i,i
COc1cccc(NC(=O)c2ccc(NCCCN3CC(C)CC(C)C3)c([N+](=O)[O-])c2)c1 (stereo not given),i,14*,i,i,i
Oc1cccc(Nc2nc(NCC3CCCO3)c3ccccc3n2)c1 (stereo not given),i,i,i,i,i
CCn1c(N2CCN(C(=S)Nc3ccc(OC)cc3)CC2)nc2ccccc21,i,i,i,i,52*
COc1ccc(NC(=O)CSc2nnc(-c3cccnc3)s2)cc1,i,i,i,i,i
O=C(COc1ccc(S(=O)(=O)N2CCCCC2)cc1Cl)N1CCOCC1,i,i,i,i,i
O=C(NC1CCCCC1)C(c1ccc(F)cc1)N(CCN1CCOCC1)C(=O)c1ccc(-c2ccccc2)[nH]1 (stereo not given),i,i,i,i,i
CN1CCC(NC(=O)c2ccncc2)CC1,i,i,i,i,i
CCN(CC)C(=O)Cn1cc(S(=O)(=O)CC(=O)NCCc2ccccc2)c2ccccc21,i,i,i,i,i
CCCn1c(CN2CCN(c3cccc(Cl)c3)CC2)nc2c1c(=O)n(C)c(=O)n2C,i,12*,i,i,i
c1ccc(-c2csc3ncnc(NCCN4CCOCC4)c23)cc1,i,i,i,i,i
SMILES,TRPC6 inh,TRPC4 potent,TRPC4 inh,TRPC6 activator,TRPC4 agonist
COc1cc(NC(C)CCCN)c2ncccc2c1Oc1ccccc1 (stereo not given),i,i,i,i,83*
Fc1ccccc1N1CCN(C(c2ccccn2)c2nnnn2C2CCCCC2)CC1 (stereo not given),i,i,i,i,i
O=C(C[n+]1cc(-c2ccccc2)n2c1CCC2)N1c2ccccc2Sc2ccccc21,-5.5*,i,i,i,i
CNS(=O)(=O)c1cccc(C(=O)NCC2(N3CCCCC3)CCCCC2)c1,i,i,i,i,i
O=[N+]([O-])c1cccc2c(S(=O)(=O)N3CCOCC3)cccc12,i,i,i,i,i
Cc1ccc(C)c(NC(=O)c2cc(=O)c3ccccc3o2)c1,i,12*,i,i,i
NC(=O)[C@H]1CC2(CC(c3cccc(NC(=O)COc4ccc(Cl)cc4)c3)=NO2)CN1C(=O)C(c1ccccc1)c1ccccc1 (stereo not given in full),i,i,i,i,i
CC1=C(C(=O)OCC2CCCO2)C(c2ccc(F)cc2)NC(=O)N1 (stereo not given),i,i,i,i,i
CN(C)C(CNC(=O)Nc1cccc(Cl)c1)c1cccnc1 (stereo not given),i,i,i,i,65*
CCCCN(C(=O)c1ccco1)C1CCS(=O)(=O)C1 (stereo not given),i,i,i,i,i
CCOC(=O)N1CCN(C(=S)Nc2ccc3nc(N4CCN(CC)CC4)cc(C)c3c2)CC1,i,i,i,i,i
Cc1ccc(S(=O)(=O)N2CCCC(C(=O)NCCc3ccc(S(N)(=O)=O)cc3)C2)cc1 (stereo not given),i,i,i,i,i
CC(=O)NC(CC(=O)Oc1ccc(C)cc1Br)c1ccccc1 (stereo not given),i,i,i,i,i
CC(=O)Nc1cccc(C(=O)NCC2(N3CCCCC3)CCCCC2)c1,i,i,-6*,i,i
CC1CCN(C(C(=O)NC2CCCCC2)c2cc3c(cc2[N+](=O)[O-])OCO3)CC1 (stereo not given),i,11*,i,i,i
Cc1ccn2c(NC3CCCCC3)c(C(C)C)nc2c1,i,i,-7*,i,i
CN1CCN(c2nc3c(c(=O)n(C)c(=O)n3C)n2CC(=O)C23CC4CC(CC(C4)C2)C3)CC1,i,i,-6*,i,i
Oc1ccc(CN2CCCCC2)nc1-c1ccccc1,i,i,-6*,i,i
COc1cccc(/C=C/C(=O)Nc2ccc3c(c2)OCCO3)c1OC,i,i,i,i,i
COc1ccc(C(CNC(=O)/C=C/c2c(Cl)nc3ccccn23)N(C)C)cc1 (stereo not given),i,i,i,i,249*
Cc1c(Cl)cccc1NC(=O)CNc1ccccc1F,i,i,i,i,i

# Compound activity: PubChem BioAssay, Johns Hopkins Ion Channel Center
